Compound activity from PubChem BioAssay.
TRPC6 act: activates the mouse TRPC6 cation channel. actives 0.13% (n = 310,000). HEK293-TRPC6 membrane potential dye fluorescence; active compounds read high. Q61143. B-score at 10 µM;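 active = B-score of the integrated fluorescence ratio above library mean plus 3 SD, and starting fluorescence ratio within library mean plus 5 SD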;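 also: higher score means more depolarization so channel activation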
Target sequence (Q61143 whole entry, looked up): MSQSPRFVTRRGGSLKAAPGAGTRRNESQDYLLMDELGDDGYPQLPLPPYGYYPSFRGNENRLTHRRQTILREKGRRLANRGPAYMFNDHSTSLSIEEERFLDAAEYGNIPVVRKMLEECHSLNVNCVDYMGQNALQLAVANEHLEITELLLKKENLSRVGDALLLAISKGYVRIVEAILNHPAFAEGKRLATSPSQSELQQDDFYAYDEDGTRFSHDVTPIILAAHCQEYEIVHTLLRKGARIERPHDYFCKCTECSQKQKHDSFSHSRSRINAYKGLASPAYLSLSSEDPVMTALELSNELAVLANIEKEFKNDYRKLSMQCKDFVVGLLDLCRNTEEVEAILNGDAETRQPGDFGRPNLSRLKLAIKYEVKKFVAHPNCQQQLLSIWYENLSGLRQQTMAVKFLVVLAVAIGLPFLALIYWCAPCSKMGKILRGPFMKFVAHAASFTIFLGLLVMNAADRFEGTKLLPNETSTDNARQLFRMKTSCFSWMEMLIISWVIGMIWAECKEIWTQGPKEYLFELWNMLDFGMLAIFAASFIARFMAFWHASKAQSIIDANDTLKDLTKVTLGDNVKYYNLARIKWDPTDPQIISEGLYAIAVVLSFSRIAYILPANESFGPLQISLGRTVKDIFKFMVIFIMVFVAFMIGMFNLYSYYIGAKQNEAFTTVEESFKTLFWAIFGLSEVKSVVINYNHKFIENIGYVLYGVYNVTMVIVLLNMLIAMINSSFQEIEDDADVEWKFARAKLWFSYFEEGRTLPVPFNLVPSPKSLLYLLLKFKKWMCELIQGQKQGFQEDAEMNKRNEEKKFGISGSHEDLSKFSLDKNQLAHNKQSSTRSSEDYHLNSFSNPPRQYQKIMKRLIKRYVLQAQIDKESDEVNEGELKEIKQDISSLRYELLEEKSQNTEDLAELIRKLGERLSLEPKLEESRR
TRPC4 agonist: opens the mouse TRPC4 cation channel. Q9QUQ5. HEK293 TRPC4beta/mu-opioid, Fluo4 calcium fluorescence; active compounds read high. B-score at 10 µM. actives 0.49% (n = 310,000);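 active = B-score above 5 SD of library B-scores, and initial fluorescence ratio not above library mean plus 5 SD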;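 also: positive B-score marks a calcium rise read as TRPC4 activation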
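Assay system: HEK293 stable line with TRPC4beta plus mu-opioid receptor. Times: dye 45 min RT, read 110 s. Measured by: kinetic Fluo4 calcium fluorescence. Measure: B score of integrated ratio. Controls: assay buffer as low control, maximal DAMGO as high control.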
TRPC4 potent: allosteric potentiators of mouse TRPC4 channel. Q9QUQ5. HEK293 TRPC4beta/mu-opioid, DAMGO EC20, Fluo-4 Ca2+ flux; active compounds read high. B-score at 10 µM. actives 0.42% (n = 310,000). AID 2227;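 active = B-score of calcium response area above 5 SD of library B-scores, with initial fluorescence ratio within 5 SD of library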;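 also: B-score of integrated fluorescence ratio over time as area under calcium response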
TRPC6 inhibitor: inhibitors of mouse TRPC6 channel. HEK293-TRPC6, membrane potential dye, ACh-evoked depolarization; active compounds read low. actives 1.1% (n = 310,000). B-score at 10 µM;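 active = B-score under library mean minus 3 SD, initial fluorescence not abnormally high, positive integrated signal ratio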;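 also: B-score derived from integrated fluorescence ratio over the kinetic read; more negative B-score means stronger inhibition of depolarization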
Kir21 block: inhibitors of mouse Kir2.1 inward-rectifier potassium channel; P35561; HEK293-Kir2.1, FluxOR thallium flux fluorescence; active compounds read low; B-score at 10 µM; actives 0.85% (n = 310,000);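 active = fluorescence ratio B-score at or below minus 3 SD of library scores, with starting-brightness B-score within 2 SD, cut at about -4.2 in these data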;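 also: channel flux triggered by added potassium and thallium sulfate stimulus; B-score of peak minus minimum fluorescence over baseline after thallium stimulus; more negative B-score means stronger Kir2.1 block with less thallium influx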
TRPC4 block: TRPC4 (mouse) channel inhibition | Q9QUQ5 | HEK293 TRPC4beta/mu-opioid, DAMGO-evoked Fluo4 calcium flux; active compounds read low | B-score at 10 µM | actives 0.39% (n = 300,000) | AID 2247;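 active = B-score over 3 SD under the library average, no early fluorescence shift, positive overall ratio signal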
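Material: HEK293 cells with stable TRPC4beta plus mu-opioid receptor expression / Probe or stimulus: DAMGO in two steps, submaximal then maximal / Compound: single concentration per test compound / Technique: kinetic Fluo4 fluorescence imaging of calcium influx / Read-out: per-well B score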
TRPC4 sel inh 2: second selectivity test of TRPC6 inhibitors: effect on mouse TRPC4 | shares compounds with TRPC6 inhibitor | HEK293 TRPC4/MOR, membrane potential dye fluorescence; channel activated by saturating DAMGO dose | inhibition, % at 10 µM | actives 42% (n = 920) | AID 2776;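 active = compounds whose fluorescence signal differed from control wells by over 3 SD, either direction, in both duplicate plates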
TRPC4 spec: mouse TRPC4 off-target activity of TRPC6 inhibitors; shares compounds with TRPC6 inhibitor; activity change, negative = inhibition, % at 10 µM; AID 2777; HEK293 TRPC4/mu-opioid, membrane potential fluorescence; actives 61% (n = 920);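 active = rise or fall in signal beyond 3 SD of buffer-only wells in both replicate plates, either sign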;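 also: integrated kinetic ratio of fluorescence range over baseline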
HEK293 MPD ctr 2-1: second counter-screen for TRPC6 inhibitors: parental HEK293 cells; shares compounds with TRPC6 inhibitor; actives 31% (n = 920); parental HEK293 membrane potential dye fluorescence; maximal acetylcholine challenge after compound addition; signal change vs control, % at 10 µM;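 active = membrane potential signal moving either way by over 3 SD of the maximum-effect control, in both duplicate plates, meaning non-specific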
HEK293 MPD ctr-1: parental HEK293 nonspecific activity of TRPC6 inhibitors. parental HEK293 membrane potential dye fluorescence. membrane potential signal change, % at 10 µM. actives 60% (n = 920). shares compounds with TRPC6 inhibitor;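 active = membrane potential signal shifting up or down by more than 3 SD of buffer-only wells, on both duplicate plates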
HEK293 MPD ctr-2: checks TRPC6 modulator effects in parental HEK293 cells | actives 51% (n = 2,400) | AID 488924 | membrane potential signal change, % at 10 µM | shares compounds with TRPC6 inhibitor | membrane potential dye fluorescence;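 active = membrane potential signal moves up or down beyond 5 SD from buffer-only wells, on both duplicate plates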
HEK293 MPD ctr 2-2: second counter-screen for TRPC6 modulators: effect in parental HEK293 cells. inhibition, % at 10 µM. shares compounds with TRPC6 inhibitor. actives 14% (n = 2,400). membrane potential dye fluorescence; after compound, maximal acetylcholine stimulation;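 active = membrane potential signal drops by more than 5 SD from the mean control signal, in both duplicate plates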;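 also: plate controls were acetylcholine ECmax control wells for no effect and buffer only wells for full effect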
TRPC4 ctr mod: mouse TRPC4 off-target activity of TRPC6 modulators | shares compounds with TRPC6 inhibitor | actives 69% (n = 2,400) | percent change from control (negative = decrease, positive = increase), % at 10 µM | HEK293 TRPC4/mu-opioid, membrane potential fluorescence;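 active = membrane potential signal moved up or down beyond 5 SD of buffer control wells, in both duplicate plates, actives on both sides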;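 also: plate controls were assay buffer wells for no effect and DAMGO maximal-effect wells for full effect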
TRPC4 ctr inh 2: mouse TRPC4 off-target activity of TRPC6 modulators, second screen; shares compounds with TRPC6 inhibitor; HEK293 TRPC4/mu-opioid, membrane potential dye fluorescence; stimulated with maximal-effect DAMGO; inhibition, % at 10 µM; actives 55% (n = 2,400);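 active = drop in membrane potential signal beyond 5 SD of the control wells in both duplicate plates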;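 also: TRPC4 counter screen for TRPC6 hits run under conditions tuned for TRPC6 not TRPC4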
TRPC6 block conf: confirmation of mouse TRPC6 inhibitors; shares compounds with TRPC6 inhibitor; HEK293-TRPC6, membrane potential dye, ACh-evoked depolarization; inhibition, % at 10 µM; actives 43% (n = 3,300);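 active = fluorescence ratio falls more than 5 SD below the full-stimulation control mean, in both duplicate runs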;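 also: integrated fluorescence ratio of peak minus minimum over baseline after agonist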
TRPC6 act conf: mouse TRPC6 activator confirmation; shares compounds with TRPC6 inhibitor; HEK293-TRPC6 membrane potential dye fluorescence, FDSS; activation, % at 10 µM; actives 11% (n = 2,800); AID 488961;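 active = ratio signal rise beyond 5 SD above unstimulated control wells' mean, seen in both duplicate runs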;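 also: plate controls were buffer EC0 wells for no effect and acetylcholine ECmax response for full effect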
* marks the source's active call; other numbers are inactive results. In the library only some 2.9% were active in any assay of this set; here they are far more common.

`N#Cc1nc(-c2cccc3ccccc23)oc1NCCN1CCCCC1` gave TRPC6 act inactive, TRPC4 agonist inactive, TRPC4 potent inactive, TRPC6 inhibitor -7.57*, Kir21 block -4.93*, TRPC4 block inactive, TRPC4 sel inh 2 inactive, TRPC4 spec inactive, HEK293 MPD ctr 2-1 inactive, HEK293 MPD ctr-1 inactive, TRPC6 block conf inactive and TRPC6 act conf inactive.
`Cc1cc(C)cc(NC(N)=S)c1` gave TRPC6 act inactive, TRPC4 agonist inactive, TRPC4 potent inactive, TRPC6 inhibitor inactive, Kir21 block 0.85 and TRPC4 block inactive.
`Cc1ccccc1NC(=O)c1ccc(Cn2cc([N+](=O)[O-])cn2)o1` gave TRPC6 act inactive, TRPC4 agonist inactive, TRPC4 potent inactive, TRPC6 inhibitor inactive, Kir21 block -0.27 and TRPC4 block inactive.
For O=c1oc(Nc2cccc(F)c2)nc2ccccc12 the results were TRPC6 act inactive, TRPC4 agonist inactive, TRPC4 potent inactive, TRPC6 inhibitor inactive, Kir21 block -1.04 and TRPC4 block inactive.
For CC(=O)c1[nH]c(C)c(C(C)=O)c1C the results were TRPC6 act inactive, TRPC4 agonist inactive, TRPC4 potent inactive, TRPC6 inhibitor inactive, Kir21 block 0.41 and TRPC4 block inactive.
Screening CC(CCc1ccccc1)NC(=O)CN(C)Cc1ccccc1F (centres undefined) returned TRPC6 act inactive, TRPC4 agonist inactive, TRPC4 potent inactive, TRPC6 inhibitor inactive, Kir21 block -0.38 and TRPC4 block inactive.
For COC(=O)C1=CN(c2ccc(OC)cc2)C=C(C(=O)OC)C1c1ccc(C)c([N+](=O)[O-])c1 the results were TRPC6 act inactive, TRPC4 agonist inactive, TRPC4 potent inactive, TRPC6 inhibitor inactive, Kir21 block 2.1 and TRPC4 block inactive.
Screening N#Cc1ccc(C2=NC(C(F)(F)F)(C(F)(F)F)c3c(n(Cc4ccco4)c(=O)[nH]c3=O)N2)cc1 returned TRPC6 act inactive, TRPC4 agonist inactive, TRPC4 potent inactive, TRPC6 inhibitor -8.33*, Kir21 block 0.47, TRPC4 block inactive, TRPC4 sel inh 2 inactive, TRPC4 spec -11.7%*, HEK293 MPD ctr 2-1 inactive, HEK293 MPD ctr-1 -128.0%*, TRPC6 block conf inactive and TRPC6 act conf inactive.
For O=C1NC(=Nc2ccccc2Cl)S/C1=C\c1cccc([N+](=O)[O-])c1O the results were TRPC6 act inactive, TRPC4 agonist inactive, TRPC4 potent inactive, TRPC6 inhibitor -6.02*, Kir21 block 0, TRPC4 block inactive, HEK293 MPD ctr-2 inactive, HEK293 MPD ctr 2-2 inactive, TRPC4 ctr mod -11.5%*, TRPC4 ctr inh 2 65.0%*, TRPC6 block conf inactive and TRPC6 act conf inactive.
Screening COC(=O)C1CCN(C2=C(NS(=O)(=O)c3ccc(Cl)cc3)C(=O)c3ccccc3C2=O)CC1 returned TRPC6 act inactive, TRPC4 agonist inactive, TRPC4 potent inactive, TRPC6 inhibitor -6.86*, Kir21 block 2.31, TRPC4 block inactive, TRPC4 sel inh 2 80.0%*, TRPC4 spec -17.9%*, HEK293 MPD ctr 2-1 inactive, HEK293 MPD ctr-1 -249.5%*, TRPC6 block conf inactive and TRPC6 act conf inactive.
For CCC(C)(C)NC(=O)CSc1nc(Cc2ccccc2)nc2ccccc12 the results were TRPC6 act inactive, TRPC4 agonist inactive, TRPC4 potent inactive, TRPC6 inhibitor inactive, Kir21 block -1.47 and TRPC4 block inactive.
CNc1nc(NCc2ccccc2)c2ccccc2n1 was read as TRPC6 act inactive, TRPC4 agonist inactive, TRPC4 potent inactive, TRPC6 inhibitor -5.27*, Kir21 block -5.4*, TRPC4 block -6*, HEK293 MPD ctr-2 -110.5%*, HEK293 MPD ctr 2-2 inactive, TRPC4 ctr mod -26.0%*, TRPC4 ctr inh 2 78.5%*, TRPC6 block conf 53.5%* and TRPC6 act conf inactive.
CCOC(=O)c1sc2ncnc(N3CCN(CC)CC3)c2c1C was read as TRPC6 act inactive, TRPC4 agonist inactive, TRPC4 potent inactive, TRPC6 inhibitor -5.52*, Kir21 block -1.78, TRPC4 block inactive, HEK293 MPD ctr-2 -128.0%*, HEK293 MPD ctr 2-2 inactive, TRPC4 ctr mod -21.0%*, TRPC4 ctr inh 2 41.0%*, TRPC6 block conf inactive and TRPC6 act conf inactive.
Screening Cc1ccc(OCC(=O)Nc2ccc(S(=O)(=O)Nc3cc(C)nc(C)n3)cc2)cc1 returned TRPC6 act inactive, TRPC4 agonist inactive, TRPC4 potent inactive, TRPC6 inhibitor inactive, Kir21 block -2.54 and TRPC4 block inactive.
